Screens (PubChem BioAssay)
CCR6 antagonist: CCR6 (human) receptor antagonism. P51684. CHO-K1 CCR6 PathHunter beta-arrestin, luminescence, CCL20-stimulated. inhibition, % at 20 µM. actives 0.49% (n = 340,000). AID 493098;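 active = compounds whose inhibition of the agonist-driven luminescence signal at 20 µM reaches about 50%, limit read from the data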;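 also: cells stimulated with CCL20 at 14 nM final; plate controls were DMSO with CCL20 for no effect and DMSO without agonist for full effect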
Target sequence (P51684 whole entry, looked up): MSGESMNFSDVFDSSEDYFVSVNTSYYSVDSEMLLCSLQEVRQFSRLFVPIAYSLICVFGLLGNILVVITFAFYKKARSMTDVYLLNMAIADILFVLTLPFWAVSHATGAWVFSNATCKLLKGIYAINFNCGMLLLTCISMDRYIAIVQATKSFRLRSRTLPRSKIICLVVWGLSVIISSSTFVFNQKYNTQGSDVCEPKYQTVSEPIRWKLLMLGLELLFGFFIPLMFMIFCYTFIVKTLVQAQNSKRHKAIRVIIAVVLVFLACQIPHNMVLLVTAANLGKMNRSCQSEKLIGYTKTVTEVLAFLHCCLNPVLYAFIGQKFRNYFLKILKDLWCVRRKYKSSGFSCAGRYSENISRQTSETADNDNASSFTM
CXCR6 inh: blocks human CXCR6 beta-arrestin recruitment; O00574; CHO-K1 PathHunter CXCR6 beta-arrestin, luminescence; inhibition, % at 20 µM; actives 0.36% (n = 360,000); AID 602244; in the data active = inhibition above about 34%, passing the limit was not always enough;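 also: antagonist mode with CXCL16 agonist at 10 nM final; 0% = 10 nM CXCL16 with DMSO and 100% = unstimulated wells without agonist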
EBI2 block: blocks human EBI2 receptor beta-arrestin signaling | P32249 | EBI2 beta-arrestin recruitment, luminescence, 7a,25-OHC stimulated | inhibition, % at 5 µM | actives 0.81% (n = 360,000) | AID 651636; in the data active = inhibition above about 38%;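 also: enzyme fragment complementation signal reports receptor beta-arrestin coupling in cells; 0% = agonist plus DMSO wells and 100% = wells without agonist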
APJ agonist: agonists of human APJ apelin receptor; P35414; CHO-K1 APJ PathHunter beta-arrestin, luminescence; 0% DMSO wells, 100% apelin; activation, % at 20 µM; actives 0.11% (n = 330,000); AID 2520;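 active = activation more than six SD over the plate average, tested at 20 µM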;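 also: 0% = DMSO alone and 100% = apelin-13 at 10 nM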
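Assay system: engineered CHO-K1 APJ arrestin reporter cells; Amount: 1000 CHO-K1 reporter cells seeded per well; Dosing: one dose, 20 µM compound, 1% DMSO; Times: compound stimulation 90 min at 25 °C, detection 60 min; Measured by: luminescent beta-gal fragment complementation, chemiluminescent substrate; Read-out: APJ–arrestin association signal; Controls: DMSO vs Apelin-13 10 nM.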
APJ antag: APJ receptor antagonism. actives 0.32% (n = 330,000). AID 2521. P35414. CHO-K1 APJ beta-arrestin complementation, luminescence. inhibition, % at 20 µM;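 active = inhibition above about 40% at 20 µM, limit read from the data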;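 also: cells challenged with 10 nM apelin-13 agonist together with compound; plate controls were apelin-13 plus DMSO wells for no effect and DMSO wells lacking apelin-13 for full effect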
APJ antag confirm: APJ receptor antagonism confirmation. shares compounds with APJ antag. APJ beta-arrestin recruitment, luminescence, antagonist mode. inhibition, % at 20 µM. actives 66% (n = 950); in the data active = inhibition above about 50%
Starred values were filed as active, the others as inactive; nt = no result shown. In the library only some 1.5% were active in any assay of this set; here they are far more common.

SMILES | CCR6 antagonist | CXCR6 inh | EBI2 block | APJ agonist | APJ antag | APJ antag confirm
CCOC(=O)C1(CC2CCCCO2)CCN(C(=O)Nc2cccc(SC)c2)CC1 (stereo unspecified) | 7 | 0 | 26 | 0 | 5 | nt
CC(=O)Nc1ccc(NC(=O)CCC(=O)OCC(=O)c2ccc(C)c([N+](=O)[O-])c2)cc1 | 42 | 10 | 16 | -9 | 70* | 55*
CC(C)C[C@@H](CN1CCCC1CN1C(=S)NC[C@@H]1Cc1ccc(O)cc1)N1C[C@H](Cc2ccccc2)N(CCc2ccccc2)C1=S (stereo partly specified) | 9 | 11 | 29 | nt | nt | nt
N#C/C(=C\c1c(Oc2ccc(Cl)cc2)nc2ccccn2c1=O)C(=O)NC1CCS(=O)(=O)C1 (stereo unspecified) | 11 | 2 | -5 | 1 | -18 | nt
CCOc1ccc(NC(=S)NNc2ccnc3cc(Cl)ccc23)cc1 | 13 | 3 | 17 | 6 | -3 | nt
CCN1C(=O)C(=Cc2cccc(OC)c2Oc2ccc([N+](=O)[O-])cc2[N+](=O)[O-])SC1=S | 60* | 42* | 14 | -7 | 50* | 71*
Cn1c2ccccc2c2cc([N+](=O)[O-])ccc21 | 4 | 9 | 4 | -3 | 9 | nt
CCOc1ccc(-c2c(C(=O)N/N=C/c3cccc(Br)c3)nnn2-c2nonc2N)cc1 | 18 | 15 | 18 | -4 | 45* | 47
Cc1ccc(N=Nc2c(=O)[nH]n3c(=O)cc(C)[nH]c23)cc1 | 27 | 17 | 0 | -7 | 43* | 62*
NS(=O)(=O)c1ccc(CNC(=O)c2ccncc2)cc1 | -17 | -10 | 4 | -2 | 6 | nt
CC(=O)c1ccc(NC(=O)CCC(=O)OCC(=O)c2cccc([N+](=O)[O-])c2)cc1 | 55* | 22 | 2 | -14 | 43* | 77*
Cc1ccc(OCC(=O)Nc2ccc3c(c2)OCO3)c(C)c1 | 5 | 1 | 3 | -3 | 66* | 45
CCOC(=O)c1c(NC(=O)c2ccco2)n(C2CCCCC2)c2nc3ccccc3nc12 | 42 | 23 | 19 | -19 | 58* | 9
Cc1cc(NC(=O)c2c(F)cccc2F)n(-c2nc3ccccc3[nH]2)n1 | 27 | 5 | 15 | -9 | 44* | 5
C=C(C)C(O)Cc1c(OC)ccc(C(=O)/C=C/c2ccc(O)cc2)c1O (stereo unspecified) | 29 | 5 | 17 | -2 | -10 | nt
CC(C)CCSc1cc(NCCO)c([N+](=O)[O-])c2nonc12 | 23 | 15 | 14 | 0 | 14 | nt
O=C(NCc1cnc2ccccn12)C1CCC(=O)N(Cc2cccc(F)c2)C1 (stereo unspecified) | -8 | -12 | -8 | -2 | -1 | nt
COc1cc(/C=C2/C(=O)N(c3cccc(Br)c3)N=C2C)cc(OC)c1O | 72* | 59* | 28 | -10 | 54* | 82*
Nc1ccccc1C(=O)N1CCc2ccccc21 | 16 | 8 | 5 | -2 | -5 | nt
Cc1cccc(C(=O)Nc2ccc(C(=O)/C=C/c3ccncc3)cc2)c1 | 41 | 59* | 41 | 2 | 41* | 77*
Cc1sc2ncnc(SCC(=O)NC(C)(C)C)c2c1C | 6 | -1 | -9 | -3 | 2 | nt
CCCCn1c(N)c(N(CCOC)C(=O)c2ccc(C)o2)c(=O)[nH]c1=O | 8 | -1 | -6 | -5 | -60 | nt
CN1CCN(c2ccc(S(=O)(=O)N3CCCCC3)cc2NC(=O)CSCc2ccccc2)CC1 | 10 | 5 | -7 | -6 | 5 | nt
CN1C(=O)[C@H]2[C@@H](c3ccc(C(F)(F)F)cc3)N[C@]3(CCCN(Cc4ccco4)C3=O)[C@H]2C1=O | nt | 2 | -6 | nt | nt | nt
Cc1ccc(NNC(=O)c2c(C)noc2C)cc1Cl | 14 | 4 | 19 | -13 | 56* | 70*
SMILES | CCR6 antagonist | CXCR6 inh | EBI2 block | APJ agonist | APJ antag | APJ antag confirm
COc1cccc(CN(C)C(=O)CSCC(=O)Nc2cccc(C)c2)c1OC | 2 | 3 | 5 | -4 | 12 | nt
O=C1NC[C@@H](Cc2ccc(O)cc2)N(CCc2cc(C(F)(F)F)cc(C(F)(F)F)c2)C1=O | nt | 8 | 0 | nt | nt | nt
Cc1cc(C)c(C(=O)COC(=O)C2CC3CCCC(C2)C3=O)c(C)c1 (stereo unspecified) | -1 | 7 | 23 | -4 | 11 | nt
Cc1[nH]c2ccccc2c1CC#N | 11 | 2 | -8 | -2 | 12 | nt
O=C(NNc1c2ccccc2nc2ccccc12)c1ccc(O)cc1 | 57* | 36 | 19 | -7 | 41* | 69*
Cc1ccccc1N1CC(C(=O)Nc2ccc(S(=O)(=O)NCC3CCCO3)cc2)CC1=O (stereo unspecified) | -10 | 2 | 1 | -4 | -1 | nt
S=C(N/N=C/c1ccc(Cl)cc1)N1CCOCC1 | 55* | 39 | -1 | -7 | 41* | 60*
COc1cc(Cl)cc(/C=C/c2ccc3cccc(O)c3n2)c1OC | 41 | 40 | 22 | -8 | 41* | 37
Cn1c(=O)c2cc3ccccc3nc2n(C)c1=O | -8 | -1 | 1 | -7 | 16 | nt
Cc1cc(NC(=O)c2c(F)cccc2Cl)n(-c2nc3ccccc3[nH]2)n1 | 61* | -14 | 14 | -1 | 55* | 27
CC[N+](CC)(CC#Cc1ccccc1)CC(=O)c1ccc(Cl)cc1 | 69* | 23 | 0 | -4 | 77* | 22
Cc1ccc(-c2nc3cc(N)ccc3o2)cc1 | -5 | -10 | -11 | -4 | -1 | nt
CCN(CC)c1ccc(/C=C2\SC(=O)N(C(C)C)C2=O)o1 | 47 | 27 | 56* | 5 | 53* | -1
O=C(N/N=C/c1cc(Cl)cc([N+](=O)[O-])c1O)NC12CC3CC(CC(C3)C1)C2 | 44 | 34 | 14 | -4 | 42* | 70*
O=C(O)c1ccc(Nc2ccc([N+](=O)[O-])c3nonc23)cc1 | 59* | 34 | 10 | -9 | 42* | 76*
Cn1c(=O)n(C)c2cc([N+](=O)[O-])c(N3CCN(C(=O)c4cccc(F)c4)CC3)cc21 | 22 | 18 | 13 | -5 | 17 | nt
CC(=O)c1ccc(N(CC(=O)NC2CCCC2)C(=O)CNC(=O)c2ccco2)cc1 | 4 | 6 | -5 | -4 | 6 | nt
O=C(NN1C(=O)/C(=C\c2ccc(O)c([N+](=O)[O-])c2)SC1=S)c1ccccc1Cl | 60* | 35 | 16 | -7 | 55* | 102*
COC(=O)[C@@]12CCCCN1[C@H](c1ccc(-c3ccc(F)cc3)cc1)[C@@H]1C(=O)N(C)C(=O)[C@@H]12 | 11 | -5 | 2 | 15 | -4 | nt
CCOc1cc2[nH]c(=O)n(CCCCC(=O)N3CCCCCC3)c(=O)c2cc1OCC | 11 | -2 | 1 | 3 | 44* | 1
CCOC(=O)C1=C(c2ccccc2)N=c2s/c(=C\c3ccc(O)cc3)c(=O)n2C1c1cccs1 (stereo unspecified) | 53* | 18 | 2 | -8 | 42* | 102*
O=C(Nc1cccc(Cl)c1)C1COc2ccccc2O1 (stereo unspecified) | -3 | -4 | 7 | 0 | -8 | nt
Cc1ccc(N=C2C(=O)Nc3ccccc32)cc1 | 56* | 34 | 11 | -10 | 40* | 78*
CCOc1ccc(NC(=O)CC2C(=O)N(CC)C(=S)N2CCN2CCOCC2)cc1 (stereo unspecified) | -11 | -9 | -1 | -3 | 46* | -6
COc1ccc(-c2c3c(nc4sc(C(=O)Nc5cc(C)on5)c(N)c24)CCC3)cc1 | 9 | 10 | 25 | -17 | 55* | 30
CCN1/C(=C/c2ccc3cc(C)ccc3[n+]2CC)Sc2ccc3sccc3c21 | 40 | 37 | 3 | 6 | 40* | 56*
